Calls of active or inactive are those of the source. The rule behind the calls is not given here.
How the values were obtained:
[1] = Inhibition of FAM-Bim peptide binding to human full-length N-terminal His6-tagged Bcl2 R106A/R109A mutant expressed in Escherichia coli S12 extract measured after 30 mins by fluorescence polarization assay
[2] = target: T1, Apoptosis regulator Bcl-2 (Homo sapiens, UniProt P10415); experiment: Inhibition of FAM-Bim peptide binding to human full-length N-terminal His6-tagged Bcl2 (2 to 206 residues) expressed in Escherichia coli S12 extract measured after 30 mins by fluorescence polarization assay
[3] = Resistance ratio of EC50 for induction of apoptosis in human OCI-AML-3 cells to EC50 for Induction of apoptosis in human MCF7 cells; assay type: functional
[4] = target: T1, Apoptosis regulator Bcl-2; experiment: Induction of BCl-2 dephosphorylation in human OCI-AML-3 cells assessed as increase in Bax expression at 5 to 10 uM measured after 24 hrs by coimmunoprecipitation method; assay type: cell-based; details: dose microM 5-10, time 24.0 hrs
How it was run: (§1)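 Cells treated for 24 h, then lysed in 1% CHAPS buffer. 500 μg total protein precleared with protein A-Sepharose, incubated overnight with 5 μg specific antibody, captured on protein A-Sepharose or G-agarose, then immunoblotted. Bax/Bcl-2 complex, pBcl-2 (Ser70) and total Bcl-2 read out; n = 3 independent samples.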

MCF7 = experiment: Induction of apoptosis in human MCF7 cells measured after 48 hrs by FITC-Annexin V/PS staining based; assay type: functional, cell-based; details: MCF7, 48 h
[5] = Resistance ratio of EC50 for induction of apoptosis in human HL-60 cells to EC50 for Induction of apoptosis in human KG-1 cells; assay type: functional
[6] = target: T1, Apoptosis regulator Bcl-2; experiment: Induction of BCl-2 dephosphorylation in human HL-60 cells at 5 to 10 uM measured after 24 hrs by coimmunoprecipitation method; assay type: cell-based; details: dose microM 5-10, time 24.0 hrs; how it was run: as §1
[7] = target: Induced myeloid leukemia cell differentiation protein Mcl-1 (Homo sapiens, UniProt Q07820); experiment: Inhibition of FAM-Bim peptide binding to MCl1 (unknown origin) measured after 30 mins by fluorescence polarization assay
Bcl-2-like protein 1 [8] = target: T2, Bcl-2-like protein 1 (Homo sapiens, UniProt Q07817); experiment: Inhibition of FAM-Bim peptide binding to Bcl-xl (unknown origin) measured after 30 mins by fluorescence polarization assay
[9] = target: T1, Apoptosis regulator Bcl-2; experiment: Induction of BCl-2 dephosphorylation in human OCI-AML-3 cells at 5 to 10 uM measured after 24 hrs by coimmunoprecipitation method; assay type: cell-based; details: dose microM 5-10, time 24.0 hrs; how it was run: as §1
[10] = Resistance ratio of EC50 for induction of apoptosis in human OCI-AML-3 cells to EC50 for Induction of apoptosis in human KG-1 cells; assay type: functional
[11] = Resistance ratio of EC50 for induction of apoptosis in human HL-60 cells to EC50 for Induction of apoptosis in human MCF7 cells; assay type: functional
[12] = target: T1, Apoptosis regulator Bcl-2; experiment: Induction of BCl-2 dephosphorylation in human HL-60 cells assessed as increase in Bax expression at 5 to 10 uM measured after 24 hrs by coimmunoprecipitation method; assay type: cell-based; details: dose microM 5-10, time 24.0 hrs; how it was run: as §1
OCI-AML-3 = experiment: Induction of apoptosis in human OCI-AML-3 cells measured after 48 hrs by FITC-Annexin V/PS staining based; assay type: functional, cell-based; details: OCI-AML-3, 48 h
KG-1 = experiment: Induction of apoptosis in human KG-1 cells measured after 48 hrs by FITC-Annexin V/PS staining based; assay type: functional, cell-based; details: KG-1, 48 h
HL-60 = experiment: Induction of apoptosis in human HL-60 cells measured after 48 hrs by FITC-Annexin V/PS staining based; assay type: functional, cell-based; details: HL-60, 48 h
[13] = target: T1, Apoptosis regulator Bcl-2; experiment: Effect on Bcl2 phosphorylation in human HL-60 cells by Western blot analysis
[14] = Binding affinity to human full-length N-terminal His6-tagged Bcl2 R106A/R109A mutant expressed in Escherichia coli S12 extract by isothermal titration calorimetry
[15] = Binding affinity to human full-length N-terminal His6-tagged prephosphorylated Bcl2 R106A/R109A mutant expressed in Escherichia coli S12 extract by isothermal titration calorimetry
Bcl-2-like protein 1 [16] = target: T2, Bcl-2-like protein 1; experiment: Effect on Bcl-xl phosphorylation in human HL-60 cells at 1 to 30 uM by Western blot analysis; details: dose microM 1-30
[17] = target: T1, Apoptosis regulator Bcl-2; experiment: Induction of BCl-2 dephosphorylation in human HL-60 cells assessed as increase in Bax expression at 5 to 15 uM measured after 24 hrs by coimmunoprecipitation method; assay type: cell-based; details: filed as modulator, dose microM 5-15, time 24.0 hrs; how it was run: as §1
[18] = target: T1, Apoptosis regulator Bcl-2; experiment: Induction of BCl-2 dephosphorylation in human HL-60 cells at 5 to 15 uM measured after 24 hrs by coimmunoprecipitation method; assay type: cell-based; details: filed as modulator, dose microM 5-15, time 24.0 hrs; how it was run: as §1
[19] = target: T1, Apoptosis regulator Bcl-2; experiment: Induction of BCl-2 dephosphorylation in human HL-60 cells assessed as increase in Bax expression at 1 to 5 uM measured after 24 hrs by coimmunoprecipitation method; assay type: cell-based; details: dose microM 1-5, time 24.0 hrs; how it was run: as §1
[20] = target: T1, Apoptosis regulator Bcl-2; experiment: Induction of BCl-2 dephosphorylation in human OCI-AML-3 cells at 1 to 5 uM measured after 24 hrs by coimmunoprecipitation method; assay type: cell-based; details: dose microM 1-5, time 24.0 hrs; how it was run: as §1
[21] = target: T1, Apoptosis regulator Bcl-2; experiment: Induction of BCl-2 dephosphorylation in human OCI-AML-3 cells assessed as increase in Bax expression at 1 to 5 uM measured after 24 hrs by coimmunoprecipitation method; assay type: cell-based; details: dose microM 1-5, time 24.0 hrs; how it was run: as §1
[22] = target: T1, Apoptosis regulator Bcl-2; experiment: Induction of BCl-2 dephosphorylation in human HL-60 cells at 1 to 5 uM measured after 24 hrs by coimmunoprecipitation method; assay type: cell-based; details: dose microM 1-5, time 24.0 hrs; how it was run: as §1
[23] = Binding affinity to human full-length N-terminal His6-tagged prephosphorylated Bcl2 R106A/R109A mutant expressed in Escherichia coli S12 extract after 30 mins using FAM-labelled compound by fluorescence polarization assay
[24] = target: T1, Apoptosis regulator Bcl-2; experiment: Binding affinity to human full-length N-terminal His6-tagged prephosphorylated Bcl2 (2 to 206 residues) expressed in Escherichia coli S12 extract after 30 mins using FAM-labelled compound by fluorescence polarization assay
[25] = target: T1, Apoptosis regulator Bcl-2; experiment: Binding affinity to human full-length N-terminal His6-tagged Bcl2 (2 to 206 residues) expressed in Escherichia coli S12 extract after 30 mins using FAM-labelled compound by fluorescence polarization assay
[26] = Binding affinity to human full-length N-terminal His6-tagged Bcl2 R106A/R109A mutant expressed in Escherichia coli S12 extract after 30 mins using FAM-labelled compound by fluorescence polarization assay

T1 sequence (P10415 whole entry, the tested form may be a part): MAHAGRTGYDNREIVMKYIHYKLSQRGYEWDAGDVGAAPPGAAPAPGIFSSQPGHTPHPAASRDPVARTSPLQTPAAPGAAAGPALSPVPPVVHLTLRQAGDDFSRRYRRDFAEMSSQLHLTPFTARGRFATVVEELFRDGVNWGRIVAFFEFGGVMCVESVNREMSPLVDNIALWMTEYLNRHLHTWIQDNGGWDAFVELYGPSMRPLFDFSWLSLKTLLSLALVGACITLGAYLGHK
T2 sequence (Q07817 whole entry): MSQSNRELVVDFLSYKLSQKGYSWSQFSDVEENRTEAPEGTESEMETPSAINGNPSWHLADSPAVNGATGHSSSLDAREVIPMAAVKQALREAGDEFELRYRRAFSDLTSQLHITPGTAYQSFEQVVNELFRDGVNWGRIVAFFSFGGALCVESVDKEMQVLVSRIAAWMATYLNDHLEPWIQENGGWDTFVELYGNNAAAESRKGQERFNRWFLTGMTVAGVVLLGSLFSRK
Induced myeloid leukemia cell differentiation protein Mcl-1, sequence (Q07820 whole entry): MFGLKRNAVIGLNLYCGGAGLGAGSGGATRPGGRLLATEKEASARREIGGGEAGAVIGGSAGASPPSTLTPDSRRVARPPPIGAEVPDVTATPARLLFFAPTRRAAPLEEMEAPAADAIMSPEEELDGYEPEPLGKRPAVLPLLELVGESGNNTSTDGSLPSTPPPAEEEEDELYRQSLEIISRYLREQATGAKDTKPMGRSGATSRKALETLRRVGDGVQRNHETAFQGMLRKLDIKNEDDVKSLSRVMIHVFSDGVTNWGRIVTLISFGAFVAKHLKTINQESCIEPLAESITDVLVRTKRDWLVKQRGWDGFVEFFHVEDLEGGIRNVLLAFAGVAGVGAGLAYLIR

SMILES | Ki [1] [nM] | Ki [2] [nM] | EC50 (MCF7) [nM] | Ki [7] [nM] | Ki (Bcl-2-like protein 1 [8]) [nM] | EC50 (OCI-AML-3) [nM] | EC50 (KG-1) [nM] | EC50 (HL-60) [nM] | also measured
N#CC1=C(NCCC(=O)NCc2ccccc2C(=O)O)c2ccc(Sc3ccc(Br)cc3)c3cccc(c23)C1=O | 1750 | 1350 | – | – | – | – | – | – | –
CCCCNC1=C(C#N)C(=O)c2cccc3c(Sc4ccc(Br)cc4)ccc1c23 | 150 | 210 | 3100 | 350 | 550 | 15400 | 2700 | 16900 | Ratio EC50 [3]: 5; Activity [4]: inactive; Ratio EC50 [5]: 5; Activity [6]: inactive; Activity [9]: inactive; Ratio EC50 [10]: 5; Ratio EC50 [11]: 5; Activity [12]: inactive; Activity [13]: inactive
N#CC1=C(NCCC(=O)NCc2ccccc2)c2ccc(Sc3ccc(Br)cc3)c3cccc(c23)C1=O | 1880 | 1050 | 18500 | 560 | 1110 | 22300 | 16800 | 21700 | Activity [4]: inactive; Activity [6]: inactive; Activity [9]: inactive; Activity [12]: inactive
CC1(C)CCC(c2ccc(Cl)cc2)=C(CN2CCN(c3ccc(C(=O)NS(=O)(=O)c4ccc(N[C@H](CCN5CCOCC5)CSc5ccccc5)c(S(=O)(=O)C(F)(F)F)c4)cc3)CC2)C1 [NAVITOCLAX] | – | – | – | – | – | – | – | – | Kd [14]: 27.8 nM; Kd [15]: 30.6 nM
CN(C)c1ccc(CNC(=O)CCNC2=C(C#N)C(=O)c3cccc4c(Sc5ccc(Br)cc5)ccc2c34)cc1 | 840 | 4320 | – | – | – | – | – | – | –
N#CC1=C(NCCC(=O)NCc2ccc(C(=O)O)cc2)c2ccc(Sc3ccc(Br)cc3)c3cccc(c23)C1=O | 1650 | 160 | 5500 | 320 | 810 | 4000 | 4900 | 3800 | Activity ([4]; filed as modulator): Active; Activity (Bcl-2-like protein 1 [16]): inactive; Activity [17]: Active; Activity ([9]; filed as modulator): Active; Activity [18]: Active
N#CC1=C(C#N)c2ccc(Sc3ccc(Br)cc3)c3cccc(c23)C1=O | 1670 | 850 | – | 490 | 750 | – | – | – | –
N#CC1=C(NCCC(=O)NCc2cccc(C(=O)O)c2)c2ccc(Sc3ccc(Br)cc3)c3cccc(c23)C1=O | 1670 | 1020 | – | – | – | – | – | – | –
N#CC1=C(NCCC(=O)NCCOCCO)c2ccc(Sc3ccc(Br)cc3)c3cccc(c23)C1=O | 770 | 810 | – | – | – | – | – | – | –
N#CC1=C(NCc2ccc(C(=O)O)cc2)c2ccc(Sc3ccc(Br)cc3)c3cccc(c23)C1=O | 940 | 780 | – | – | – | – | – | – | –
CC1(C)CCC(CN2CCN(c3ccc(C(=O)NS(=O)(=O)c4ccc(NCC5CCOCC5)c([N+](=O)[O-])c4)c(Oc4cnc5[nH]ccc5c4)c3)CC2)=C(c2ccc(Cl)cc2)C1 [VENETOCLAX] | – | – | 1350 | – | – | 6800 | 850 | 8100 | Kd [14]: 4.5 nM; Activity [19]: inactive; Activity [20]: inactive; Kd [15]: 5.5 nM; Activity [21]: inactive; Activity [22]: inactive
CC[C@H](C)[C@H](NC(=O)[C@H](CCCNC(=N)N)NC(=O)[C@H](CCCNC(=N)N)NC(=O)[C@H](CC(C)C)NC(=O)[C@H](CS)NC(=O)[C@H](CCC(=O)O)NC(=O)[C@H](CO)NC(=O)[C@H](CC(C)C)NC(=O)[C@H](CCCCN)NC(=O)[C@H](CCCCN)NC(=O)[C@@H](NC(=O)[C@H](CO)NC(=O)[C@H](C)NC(=O)[C@H](CC(=O)O)NC(=O)[C@H](CCC(N)=O)NC(=O)[C@@H]1CCCN1C(=O)[C@@H]1CCCN1C(=O)[C@@H](N)CCC(N)=O)[C@@H](C)O)C(=O)NCC(=O)N[C@@H](CC(=O)O)C(=O)N[C@@H](CCC(=O)O)C(=O)N[C@@H](CC(C)C)C(=O)N[C@@H](CC(=O)O)C(=O)N[C@@H](CO)C(=O)N[C@@H](CC(N)=O)C(=O)N[C@@H](CCSC)C(=O)N[C@@H](CCC(=O)O)C(=O)N[C@@H](CC(C)C)C(=O)N[C@@H](CCC(N)=O)C(=O)N[C@@H](CCCNC(=N)N)C(=O)N[C@@H](CCSC)C(=O)N[C@H](C(=O)N[C@@H](C)C(=O)N[C@@H](CC(=O)O)C(=O)N[C@H](C(=O)N[C@@H](CC(=O)O)C(=O)O)C(C)C)[C@@H](C)CC | – | – | – | – | – | – | – | – | Kd [23]: 16.2 nM; Kd [24]: 2.1 nM; Kd [25]: 19.6 nM; Kd [26]: 15.5 nM
N#CC1=C(NCCC(=O)O)c2ccc(Sc3ccc(Br)cc3)c3cccc(c23)C1=O | 1440 | 1270 | – | – | – | – | – | – | –

Reference: ChEMBL document CHEMBL4699647, “Targeting the Allosteric Pathway That Interconnects the Core-Functional Scaffold and the Distal Phosphorylation Sites for Specific Dephosphorylation of Bcl-2” (J Med Chem, 2020)
